According to PMC5073817 (ACS chemical neuroscience, 2016):
“Also recorded” adds a separate entry of the source. Like-named read-outs stand apart in the source and are kept apart here. Marks after values point to notes of the source that are not given here.

Experiments:
[1] = tested on: unilateral 6-OHDA lesion forelimb asymmetry; assay: 6-OHDA lesion-induced forelimb asymmetry; assay type: in vivo, rats
[2] = tested on: mGlu2 coexpressed with mGlu4; details: cited from earlier work
[3] = tested on: haloperidol-induced catalepsy; details: 56.6 mg/kg p.o.; previously demonstrated; cited from earlier work
6-OHDA lesion models = details: various 6-OHDA lesion models; cited from earlier work
mGlu4 = mGlu4 (Rattus norvegicus, UniProt P31423); assay: Glutamate concentration-response curve shift in cells expressing mGlu4 alone; assay type: cell-based; details: for fold shift of glutamate CRC / glutamate pEC50 in presence of PAM: mGlu4 alone
mGlu2/4 heteromers = mGlu2/4 heteromers (Rattus norvegicus, UniProt P31423); assay: CODA-RET assay, mGlu4_L1/mGlu2_L2; assay type: cell-based; details: for max response (BRET) in presence of PAM: L-AP4; for potentiation of L-AP4 responses: mGlu4_L1 and mGlu2_L2 coexpressed
Summary of the method: (§1)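 HEK-293T cells were PEI-transfected with HA-tagged rat mGlu constructs bearing luciferase fragments, plus Gαi-mVenus, Gβ1 and Gγ2. Plasmid ratios were 4:4:1:1:1 for mGlu4-L1/mGlu4-L2 homomers and 4:8:1:1:1 for mGlu4-L1/mGlu2-L2 heteromers. At 48 h, about 200 000 cells/well in PBS were stimulated 5 min at 37 °C with L-AP4 with or without increasing compound. Coelenterazine H (5 µM) was added, read 2 min later; BRET ratio = 510–540 nm over 485 nm.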

mGlu2/4 = assay: Glutamate concentration-response curve shift in cells expressing mGlu2 and mGlu4; assay type: cell-based, rat; details: for effect on the glutamate CRC: cells expressing mGlu2 and mGlu4; for fold shift of glutamate CRC / glutamate pEC50 in presence of PAM: mGlu2/4 cells
mGlu4 homomers = mGlu4 homomers (Rattus norvegicus, UniProt P31423); assay: CODA-RET assay, mGlu4_L1/mGlu4_L2; assay type: cell-based; details: for max response (BRET) in presence of PAM: mGlu4_L1/mGlu4_L2, L-AP4; for potentiation of L-AP4 responses: mGlu4 labeled with L1 or L2
Summary of the method: as §1

human mGlu4 = human mGlu4 (Homo sapiens, UniProt Q14833); assay: Gqi5-mediated calcium mobilization assay, human mGlu4/Gqi5/CHO cells; assay type: cell-based; details: absence of glutamate
rat mGlu4 = rat mGlu4 (Rattus norvegicus, UniProt P31423); assay: GIRK/thallium flux assay, rat mGlu4/HEK/GIRK cells; assay type: cell-based
Summary of the method: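 Polyclonal HEK/GIRK cells stably expressing rat mGlu4 (pIRESpuro3, puromycin-selected) were loaded with 330 nM final FluoZin-2 AM in HBSS/20 mM HEPES pH 7.4 for 1 h at room temperature. Thallium flux was read kinetically at room temperature. EC50 came from four-parameter logistic fits; three determinations in triplicate, mean ± SEM.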

[4] = Plasma and brain exposure time course after 30 mg/kg dose; assay type: in vivo; details: rat
[5] = cited from earlier work
[6] = tested on: haloperidol-induced catalepsy; assay: Haloperidol-induced catalepsy; assay type: in vivo, Sprague–Dawley rats; details: oral, catalepsy assessed 30 min after dosing
[7] = tested on: rotarod motor performance; assay: Rotarod test; assay type: in vivo, rats; details: doses up to 100 mg/kg p.o., tested 30 min later
Summary of the method: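 Rats were pre-trained on the rotarod, then given vehicle or test compound at 10, 30, 56.6 or 100 mg/kg p.o. (10 mL/kg). Motor performance was tested 30 min after dosing.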

[8] = CODA-RET, labeled mGlu2 and mGlu4 coexpressed

Sequence of mGlu4 homomers (P31423 33-912): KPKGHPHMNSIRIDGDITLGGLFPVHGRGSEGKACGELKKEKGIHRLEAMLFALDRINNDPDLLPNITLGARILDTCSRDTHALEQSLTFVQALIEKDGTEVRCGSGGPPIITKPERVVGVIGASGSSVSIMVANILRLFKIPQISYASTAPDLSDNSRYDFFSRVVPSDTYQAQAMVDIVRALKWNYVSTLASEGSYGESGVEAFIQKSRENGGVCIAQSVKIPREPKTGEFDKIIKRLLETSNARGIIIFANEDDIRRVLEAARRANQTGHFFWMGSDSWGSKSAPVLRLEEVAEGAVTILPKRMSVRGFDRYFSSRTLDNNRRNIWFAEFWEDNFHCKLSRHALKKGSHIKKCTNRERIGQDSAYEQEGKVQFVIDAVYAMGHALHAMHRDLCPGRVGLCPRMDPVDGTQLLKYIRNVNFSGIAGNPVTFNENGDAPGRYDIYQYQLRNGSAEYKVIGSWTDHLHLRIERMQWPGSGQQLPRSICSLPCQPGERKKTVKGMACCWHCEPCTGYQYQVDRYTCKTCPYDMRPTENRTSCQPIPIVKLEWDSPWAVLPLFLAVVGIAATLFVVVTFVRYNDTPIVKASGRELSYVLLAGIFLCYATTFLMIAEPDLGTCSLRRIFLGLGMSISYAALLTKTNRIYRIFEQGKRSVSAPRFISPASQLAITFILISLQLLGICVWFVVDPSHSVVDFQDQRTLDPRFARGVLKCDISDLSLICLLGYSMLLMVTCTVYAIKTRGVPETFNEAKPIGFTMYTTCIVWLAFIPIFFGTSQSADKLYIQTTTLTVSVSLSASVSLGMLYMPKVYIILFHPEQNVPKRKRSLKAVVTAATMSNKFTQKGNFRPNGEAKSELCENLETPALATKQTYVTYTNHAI
Sequence of mGlu4 homomers (P31423 33-912): as above
Sequence of mGlu2/4 heteromers (P31423 33-912): as above
Sequence of mGlu2/4 heteromers (P31421 19-872 partner): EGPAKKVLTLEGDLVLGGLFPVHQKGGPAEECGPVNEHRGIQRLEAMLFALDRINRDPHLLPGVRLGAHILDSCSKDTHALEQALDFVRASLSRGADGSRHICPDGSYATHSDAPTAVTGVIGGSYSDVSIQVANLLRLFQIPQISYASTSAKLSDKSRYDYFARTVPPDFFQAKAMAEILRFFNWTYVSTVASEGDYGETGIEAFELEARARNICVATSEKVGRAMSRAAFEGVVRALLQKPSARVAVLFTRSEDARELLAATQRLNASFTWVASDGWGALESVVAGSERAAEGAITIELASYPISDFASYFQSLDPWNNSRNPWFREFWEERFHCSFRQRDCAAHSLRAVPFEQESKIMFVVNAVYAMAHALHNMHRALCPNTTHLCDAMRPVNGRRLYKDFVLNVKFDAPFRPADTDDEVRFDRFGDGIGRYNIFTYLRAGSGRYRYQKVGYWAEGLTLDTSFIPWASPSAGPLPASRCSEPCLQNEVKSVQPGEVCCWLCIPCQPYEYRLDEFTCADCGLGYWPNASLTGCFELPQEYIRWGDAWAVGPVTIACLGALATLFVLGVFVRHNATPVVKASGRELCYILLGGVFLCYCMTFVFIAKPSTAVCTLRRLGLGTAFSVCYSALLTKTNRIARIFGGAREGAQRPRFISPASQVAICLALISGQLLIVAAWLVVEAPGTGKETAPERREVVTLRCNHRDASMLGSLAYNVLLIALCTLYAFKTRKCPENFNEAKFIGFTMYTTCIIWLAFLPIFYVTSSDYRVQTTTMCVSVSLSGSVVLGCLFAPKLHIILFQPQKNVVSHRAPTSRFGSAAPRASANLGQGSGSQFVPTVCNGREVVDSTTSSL
Sequence of mGlu4 (P31423 33-912): as the sequence (P31423 33-912) above
Sequence of rat mGlu4 (P31423 33-912): as above
Sequence of human mGlu4 (Q14833 33-912): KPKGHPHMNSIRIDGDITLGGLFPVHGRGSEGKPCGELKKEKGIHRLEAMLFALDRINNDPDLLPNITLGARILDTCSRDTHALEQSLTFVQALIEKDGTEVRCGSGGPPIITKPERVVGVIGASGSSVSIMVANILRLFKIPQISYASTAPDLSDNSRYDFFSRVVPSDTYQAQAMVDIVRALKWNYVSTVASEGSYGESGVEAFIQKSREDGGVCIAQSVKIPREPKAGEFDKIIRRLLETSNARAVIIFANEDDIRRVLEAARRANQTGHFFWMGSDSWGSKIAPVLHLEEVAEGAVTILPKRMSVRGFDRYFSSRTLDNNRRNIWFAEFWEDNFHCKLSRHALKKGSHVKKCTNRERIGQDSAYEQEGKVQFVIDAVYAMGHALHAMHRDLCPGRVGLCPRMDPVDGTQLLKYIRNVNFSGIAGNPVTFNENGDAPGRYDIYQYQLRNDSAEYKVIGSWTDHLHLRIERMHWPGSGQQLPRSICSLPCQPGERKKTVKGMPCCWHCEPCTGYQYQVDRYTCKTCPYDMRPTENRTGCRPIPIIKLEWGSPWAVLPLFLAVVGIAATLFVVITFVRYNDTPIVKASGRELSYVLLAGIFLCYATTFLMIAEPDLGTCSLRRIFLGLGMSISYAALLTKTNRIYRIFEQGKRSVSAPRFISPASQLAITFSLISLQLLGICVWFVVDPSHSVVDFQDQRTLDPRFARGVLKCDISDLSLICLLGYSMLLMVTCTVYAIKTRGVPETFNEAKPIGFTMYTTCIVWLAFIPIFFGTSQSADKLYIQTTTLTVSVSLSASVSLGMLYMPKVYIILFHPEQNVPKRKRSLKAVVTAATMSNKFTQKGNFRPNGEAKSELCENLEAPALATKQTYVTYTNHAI

N[C@@H](Cc1ccc(O)c(O)c1)C(=O)O [L-DOPA]
reversal of forelimb asymmetry ([1]; 0.75 mg/kg alone): inactive alone
reversal of forelimb asymmetry ([1]; 2.5 mg/kg dose): completely reversed motor deficits

O=C(Nc1cc(Cl)cc(Cl)c1)[C@H]1CCCC[C@H]1C(=O)O [VU0155041]
potentiation when mGlu2 and mGlu4 are coexpressed [2]: induce potentiation regardless of mGlu2 expression

Cc1cc(C)n(-c2cc(NC(=O)CN3CCN(C)CC3)nc(-c3ccco3)n2)n1 [compound 23, N-(6-(3,5-dimethyl-1H–pyrazol-1-yl)-2-(furan-2-yl)-pyrimidin-4-yl)-2-(4-methylpiperazin-1-yl)acetamide]
reversal of haloperidol-induced catalepsy (positive control) [3]: robust reversal of haloperidol-induced catalepsy

Cc1ccnc(Nc2nc(-c3cn[nH]c3)c(C)s2)n1 [ADX88178]
potentiation of the effects of subthreshold doses of L-DOPA (6-OHDA lesion models): potentiate the effects of subthreshold doses of L-DOPA

NC(=O)[C@@H]1CCCC[C@@H]1C(=O)Nc1ccc(Cl)c(Cl)c1 [Lu AF21934]
potentiation when mGlu2 and mGlu4 are coexpressed [2]: induce potentiation regardless of mGlu2 expression
fold shift of glutamate CRC (mGlu4; PAM concentration −4.5 (log)): 4.2 ± 0.42
glutamate pEC50 in presence of PAM (mGlu4; PAM concentration −4.5 (log)): 5.43 ± 0.08 ^b
fold shift of glutamate CRC (mGlu4; PAM concentration −5 (log)): 3.8 ± 0.21 ^c
glutamate pEC50 in presence of PAM (mGlu4; PAM concentration −5 (log)): 5.39 ± 0.06 ^b
fold shift of glutamate CRC (mGlu4; PAM concentration −5.5 (log)): 3.2 ± 0.28 ^c
glutamate pEC50 in presence of PAM (mGlu4; PAM concentration −5.5 (log)): 5.32 ± 0.07 ^b
fold shift of glutamate CRC (mGlu4; PAM concentration −6 (log)): 2.1 ± 0.17
glutamate pEC50 in presence of PAM (mGlu4; PAM concentration −6 (log)): 5.14 ± 0.07 ^b
fold shift of glutamate CRC (mGlu4; PAM concentration −6.5 (log)): 1.6 ± 0.09 ^c
glutamate pEC50 in presence of PAM (mGlu4; PAM concentration −6.5 (log)): 5.00 ± 0.04 ^b
fold shift of glutamate CRC (mGlu4; PAM concentration −7 (log)): 1.5 ± 0.12
glutamate pEC50 in presence of PAM (mGlu4; PAM concentration −7 (log)): 4.99 ± 0.07 ^b
fold shift of glutamate CRC (mGlu4; PAM concentration −8 (log)): 1.1 ± 0.03
glutamate pEC50 in presence of PAM (mGlu4; PAM concentration −8 (log)): 4.85 ± 0.03
max response (BRET) in presence of PAM (mGlu2/4 heteromers; [8]): 0.032 ± 0.004
L-AP4 pEC50 in presence of PAM (mGlu2/4 heteromers; CODA-RET, labeled mGlu2 and mGlu4 coexpressed, mean ± SEM): 7.66 ± 0.11
potentiation of L-AP4 responses (mGlu2/4 heteromers): able to potentiate responses
effect on the glutamate CRC (mGlu2/4): induced a leftward shift in the glutamate CRC
fold shift of glutamate CRC (mGlu2/4; PAM concentration −4.5 (log)): 3.2 ± 0.07
glutamate pEC50 in presence of PAM (mGlu2/4; PAM concentration −4.5 (log)): 6.41 ± 0.08 ^b
fold shift of glutamate CRC (mGlu2/4; PAM concentration −5 (log)): 2.8 ± 0.07 ^c
glutamate pEC50 in presence of PAM (mGlu2/4; PAM concentration −5 (log)): 6.36 ± 0.08 ^b
fold shift of glutamate CRC (mGlu2/4; PAM concentration −5.5 (log)): 2.4 ± 0.13 ^c
glutamate pEC50 in presence of PAM (mGlu2/4; PAM concentration −5.5 (log)): 6.29 ± 0.06 ^b
fold shift of glutamate CRC (mGlu2/4; PAM concentration −6 (log)): 1.7 ± 0.04
glutamate pEC50 in presence of PAM (mGlu2/4; PAM concentration −6 (log)): 6.13 ± 0.09 ^b
fold shift of glutamate CRC (mGlu2/4; PAM concentration −6.5 (log)): 1.2 ± 0.05 ^c
glutamate pEC50 in presence of PAM (mGlu2/4; PAM concentration −6.5 (log)): 6.00 ± 0.09 ^b
fold shift of glutamate CRC (mGlu2/4; PAM concentration −7 (log)): 1.2 ± 0.07
glutamate pEC50 in presence of PAM (mGlu2/4; PAM concentration −7 (log)): 5.99 ± 0.06
fold shift of glutamate CRC (mGlu2/4; PAM concentration −8 (log)): 1.0 ± 0.07
glutamate pEC50 in presence of PAM (mGlu2/4; PAM concentration −8 (log)): 5.91 ± 0.11
potentiation of the effects of subthreshold doses of L-DOPA (6-OHDA lesion models): potentiate the effects of subthreshold doses of L-DOPA
max response (BRET) in presence of PAM (mGlu4 homomers; CODA-RET): 0.050 ± 0.003
L-AP4 pEC50 in presence of PAM (mGlu4 homomers; CODA-RET, mGlu4_L1/mGlu4_L2, mean ± SEM): 7.70 ± 0.01
potentiation of L-AP4 responses (mGlu4 homomers): able to potentiate responses

Fc1ccc(Nc2n[nH]c3cccnc23)cc1Cl [VU0418506, N-(3-chloro-4-fluorophenyl)-1H-pyrazolo[4,3-b]pyridin-3-amine]
reversal of forelimb asymmetry ([1]; 3 mg/kg VU0418506 combined with 0.75 mg/kg L-DOPA): statistically significant efficacy
reversal of forelimb asymmetry ([1]; 3 mg/kg alone): inactive alone
reversal of forelimb asymmetry ([1]; 10 mg/kg administered alone, assessed after 30 min): statistically significant reversals of forelimb asymmetry
reversal of forelimb asymmetry ([1]; 30 mg/kg administered alone, assessed after 30 min): statistically significant reversals of forelimb asymmetry
direct allosteric agonist activity (compound added alone) (human mGlu4): does not exhibit direct allosteric agonist activity; also recorded: does not elicit activity in this assay in the absence of glutamate
EC50 (rat mGlu4): 46.6 nM
pEC50 (PAM potency) (rat mGlu4; rat mGlu4, GIRK/thallium flux, mean ± SEM): 7.34 ± 0.04
EC50 (rat mGlu4; read-out: EC50 (PAM potency), rat mGlu4, GIRK/thallium flux): 46 nM
time after dosing for which sustained plasma and brain levels were observed [4]: at least 6 h
brain penetration [5]: good brain penetration
potentiation of glutamate response (mGlu4; cells only expressing mGlu4): induced significant potentiation
glutamate pEC50 in presence of PAM (mGlu4; PAM concentration −5 (log)): 5.87 ± 0.13 ^b
glutamate pEC50 in presence of PAM (mGlu4; PAM concentration −5.5 (log)): 6.07 ± 0.21 ^b
glutamate pEC50 in presence of PAM (mGlu4; PAM concentration −6 (log)): 5.93 ± 0.12 ^b
glutamate pEC50 in presence of PAM (mGlu4; PAM concentration −6.5 (log)): 5.67 ± 0.14 ^b
glutamate pEC50 in presence of PAM (mGlu4; PAM concentration −7 (log)): 5.55 ± 0.17 ^b
glutamate pEC50 in presence of PAM (mGlu4; PAM concentration −8 (log)): 5.08 ± 0.07
doses with significant activity in reversing catalepsy [6]: ≥ 3 mg/kg
max response (BRET) in presence of PAM (mGlu2/4 heteromers; [8]): 0.021 ± 0.002
potentiation of L-AP4 responses (mGlu2/4 heteromers): unable to potentiate L-AP4 responses
effect on the glutamate CRC (mGlu2/4): no effect on the glutamate CRC
glutamate pEC50 in presence of PAM (mGlu2/4; PAM concentration −5.5 (log)): 6.02 ± 0.02
glutamate pEC50 in presence of PAM (mGlu2/4; PAM concentration −6.5 (log)): 5.89 ± 0.07
glutamate pEC50 in presence of PAM (mGlu2/4; PAM concentration −7 (log)): 5.87 ± 0.05
glutamate pEC50 in presence of PAM (mGlu2/4; PAM concentration −8 (log)): 5.86 ± 0.08
max response (BRET) in presence of PAM (mGlu4 homomers; CODA-RET): 0.047 ± 0.0004
potentiation of L-AP4 responses (mGlu4 homomers): able to potentiate responses
impairment of rotorod performance [7]: did not observe any impairment
